Experimental data: ChEMBL document CHEMBL1949587 (Bioorg Med Chem, 2012)
Converted amounts (≈) assume the structure as drawn. One block for each compound: values may come before it. The source made the active and inactive calls. The rule behind the calls is not given here.

Assays:
[1] = target: Receptor-type tyrosine-protein kinase FLT3 (Homo sapiens, UniProt P36888); assay: Inhibition of FLT3
[2] = target: Leukocyte tyrosine kinase receptor (Homo sapiens, UniProt P29376); assay: Inhibition of LTK
[3] = target: Macrophage-stimulating protein receptor (Homo sapiens, UniProt Q04912); assay: Inhibition of RON
[4] = Inhibition of PKA
Calu-6 [5] = assay: Antiangiogenic activity in human Calu6 cells xenografted in BALB/c mouse assessed as microvessel density reduction at 1 to 10 mg/kg, po qd for 11 days measured 24 hrs after last postdose by immunohistochemical staining method; type: functional, organism-based
Method in brief: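 Female Balb/c nude mice given Calu-6 cells s.c. in the flank, 5.0×10⁶ cells per mouse. Dosing was oral, once daily for 11 days, starting once tumors reached 150 mm³. Tumors taken 24 h after the last dose and frozen-sectioned from the mid-portion. Vessels stained with anti-mouse CD31 and counted by image analysis. Density decrease expressed against control.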

[6] = Antiproliferative activity against human JOK1 cells assessed as cell growth inhibition; type: cell-based
[7] = Solubility of the compound in fasted state simulated intestinal fluid at 10 mM after 2 hrs by HPLC-UV analysis; type: physicochemical
Method in brief: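 Triplicate samples made from 10 mM DMSO stocks. DMSO evaporated (1 h), residue dissolved in FaSSIF and shaken 2 h. Solutions filtered, filtrate analysed by UV or HPLC-UV against a four-point calibration curve from the stocks. Result in µg/mL.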

[8] = Antiproliferative activity against human KG1a cells assessed as cell growth inhibition; type: cell-based; conditions: KG-1a
[9] = target: Cyclin-dependent kinase 1 (Homo sapiens, UniProt P06493); assay: Inhibition of CDK1
[10] = Antiproliferative activity against human Huh1 cells assessed as cell growth inhibition; type: cell-based; conditions: HuH-1
[11] = target: Protein-tyrosine kinase 6 (Homo sapiens, UniProt Q13882); assay: Inhibition of BRK
[12] = Cmax in nude mouse at 30 mg/kg, po by LC-MS/MS analysis; type: ADME, organism-based; set-up: dose 30 mg/kg, route oral; conditions: in vivo
Method in brief: (§1)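 Female nude mice given single oral dose in DMSO/Cremophor EL/1% Tween 80 (1:1:8 v/v/v) by stomach sonde. Blood taken at 30 min, 1, 2, 4, 7 and 24 h (n = 2/time point). Plasma precipitated with CH3CN/MeOH plus internal standard, filtered, measured by LC-MS/MS (LLOQ 20 ng/mL). Parameters by non-compartmental analysis; CL given as CL/F.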

[13] = target: Cyclin-dependent kinase 2 (Homo sapiens, UniProt P24941); assay: Inhibition of CDK2
Calu-6 [14] = assay: Antiproliferative activity against human Calu6 cells assessed as cell growth inhibition; type: cell-based
MKN-28 = assay: Antiproliferative activity against human MKN28 cells assessed as cell growth inhibition; type: cell-based
HepG2 = assay: Antiproliferative activity against human HepG2 cells assessed as cell growth inhibition; type: cell-based
[15] = target: Hepatocyte growth factor receptor (Homo sapiens, UniProt P08581); assay: Inhibition of MET
[16] = Inhibition of PDGFR
Calu-6 [17] = assay: Antitumor activity against human Calu6 cells xenografted in po dosed BALB/c mouse assessed as tumor growth inhibition administered qd for 11 days; type: functional; conditions: for ED50: Calu-6, po, 264 h
Method in brief: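 Calu-6 cells in Hanks' balanced salt solution, 5.0 × 10⁶ per mouse, implanted s.c. in flank of female Balb/c nude mice. Once tumors reached 150 mm³, oral dosing once daily for 11 days. Tumor volume = 1/2 × long × short² diameter; growth inhibition from volume change in treated versus control group.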

MDA-MB-231 = assay: Antiproliferative activity against human MDA-MB-231 cells assessed as cell growth inhibition; type: cell-based
C32 = assay: Antiproliferative activity against human C32 cells assessed as cell growth inhibition; type: cell-based
DU-145 = assay: Antiproliferative activity against human DU145 cells assessed as cell growth inhibition; type: cell-based
BXPC-3 = assay: Antiproliferative activity against human BxPC3 cells assessed as cell growth inhibition; type: cell-based
[18] = Antiproliferative activity against human COLO320DM cells assessed as cell growth inhibition; type: cell-based; conditions: COLO 320DM
[19] = target: Tyrosine-protein kinase Lyn (Homo sapiens, UniProt P07948); assay: Inhibition of Lyn
NCI-N87 = assay: Antiproliferative activity against human NCI-N87 cells assessed as cell growth inhibition; type: cell-based
[20] = target: Epithelial discoidin domain-containing receptor 1 (Homo sapiens, UniProt Q08345); assay: Inhibition of DDR1
HCT-15 = assay: Antiproliferative activity against human HCT15 cells assessed as cell growth inhibition; type: cell-based
Ephrin type-A receptor 2 = Ephrin type-A receptor 2 (Homo sapiens, UniProt P29317); assay: Inhibition of EPHA2
[21] = Tmax in nude mouse at 30 mg/kg, po by LC-MS/MS analysis; type: ADME, organism-based; set-up: dose 30 mg/kg, route oral; conditions: in vivo; method in brief: as §1
NCI-H460 = assay: Antiproliferative activity against human NCI-H460 cells assessed as cell growth inhibition; type: cell-based
[22] = Half life in nude mouse at 30 mg/kg, po by LC-MS/MS analysis; type: ADME, organism-based; set-up: dose 30 mg/kg, route oral; conditions: in vivo; method in brief: as §1
[23] = target: Proto-oncogene tyrosine-protein kinase Src (Homo sapiens, UniProt P12931); assay: Inhibition of Src
HT-29 = assay: Antiproliferative activity against human HT-29 cells assessed as cell growth inhibition; type: cell-based
PANC-1 = assay: Antiproliferative activity against human PANC1 cells assessed as cell growth inhibition; type: cell-based
HCT-116 = assay: Antiproliferative activity against human HCT116 cells; type: cell-based
[24] = target: Fibroblast growth factor receptor 2 (Homo sapiens, UniProt P21802); assay: Inhibition of FGFR2
[25] = Antiproliferative activity against human 10C9 cells assessed as cell growth inhibition; type: cell-based
[26] = target: Insulin-like growth factor 1 receptor (Homo sapiens, UniProt P08069); assay: Inhibition of IGF1R
CCRF-CEM = assay: Antiproliferative activity against human CCRF-CEM cells assessed as cell growth inhibition; type: cell-based
[27] = target: Tyrosine-protein kinase Fyn (Homo sapiens, UniProt P06241); assay: Inhibition of Fyn
[28] = target: Tyrosine-protein kinase Lck (Homo sapiens, UniProt P06239); assay: Inhibition of LCK
CEM/C2 = assay: Antiproliferative activity against human CEM/C2 cells assessed as cell growth inhibition; type: cell-based
NCI-H441 = assay: Antiproliferative activity against human NCI-H441 cells assessed as cell growth inhibition; type: cell-based
[29] = Cytotoxicity in fibroblast cells assessed as morphological change at 4 to 20 uM; type: cell-based
K562 = assay: Antiproliferative activity against human K562 cells assessed as cell growth inhibition; type: cell-based
PC-3 = assay: Antiproliferative activity against human PC3 cells assessed as cell growth inhibition; type: cell-based
T47D = assay: Antiproliferative activity against human T47D cells assessed as cell growth inhibition; type: cell-based
COLO 205 = assay: Antiproliferative activity against human COLO205 cells assessed as cell growth inhibition; type: cell-based
[30] = Antiproliferative activity against human MDA-MB-435S cells assessed as cell growth inhibition; type: cell-based

Chain of Tyrosine-protein kinase Lyn (P07948 whole entry): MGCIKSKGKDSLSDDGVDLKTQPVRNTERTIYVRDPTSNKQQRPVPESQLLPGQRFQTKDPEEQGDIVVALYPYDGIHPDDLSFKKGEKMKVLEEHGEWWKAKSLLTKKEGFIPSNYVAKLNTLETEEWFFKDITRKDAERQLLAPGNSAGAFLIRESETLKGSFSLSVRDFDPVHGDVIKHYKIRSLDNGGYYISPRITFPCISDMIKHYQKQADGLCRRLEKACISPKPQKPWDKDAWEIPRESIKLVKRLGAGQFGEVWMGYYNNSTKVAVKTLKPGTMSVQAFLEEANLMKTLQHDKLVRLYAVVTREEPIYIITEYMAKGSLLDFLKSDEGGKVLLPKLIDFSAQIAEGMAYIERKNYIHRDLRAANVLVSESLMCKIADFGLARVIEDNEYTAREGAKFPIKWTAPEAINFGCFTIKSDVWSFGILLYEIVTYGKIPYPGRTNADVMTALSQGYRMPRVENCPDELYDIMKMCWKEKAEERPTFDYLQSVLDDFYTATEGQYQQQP
Chain of Macrophage-stimulating protein receptor (Q04912 25-304 limits assumed): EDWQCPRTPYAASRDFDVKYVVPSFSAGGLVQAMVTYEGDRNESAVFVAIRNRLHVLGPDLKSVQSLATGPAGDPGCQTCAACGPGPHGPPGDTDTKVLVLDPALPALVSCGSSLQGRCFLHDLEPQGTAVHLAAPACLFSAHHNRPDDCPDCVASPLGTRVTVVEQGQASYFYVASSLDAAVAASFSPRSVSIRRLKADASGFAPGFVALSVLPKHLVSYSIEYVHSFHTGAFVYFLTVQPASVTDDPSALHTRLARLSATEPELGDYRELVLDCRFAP
Chain of Macrophage-stimulating protein receptor (Q04912 310-1400 limits assumed): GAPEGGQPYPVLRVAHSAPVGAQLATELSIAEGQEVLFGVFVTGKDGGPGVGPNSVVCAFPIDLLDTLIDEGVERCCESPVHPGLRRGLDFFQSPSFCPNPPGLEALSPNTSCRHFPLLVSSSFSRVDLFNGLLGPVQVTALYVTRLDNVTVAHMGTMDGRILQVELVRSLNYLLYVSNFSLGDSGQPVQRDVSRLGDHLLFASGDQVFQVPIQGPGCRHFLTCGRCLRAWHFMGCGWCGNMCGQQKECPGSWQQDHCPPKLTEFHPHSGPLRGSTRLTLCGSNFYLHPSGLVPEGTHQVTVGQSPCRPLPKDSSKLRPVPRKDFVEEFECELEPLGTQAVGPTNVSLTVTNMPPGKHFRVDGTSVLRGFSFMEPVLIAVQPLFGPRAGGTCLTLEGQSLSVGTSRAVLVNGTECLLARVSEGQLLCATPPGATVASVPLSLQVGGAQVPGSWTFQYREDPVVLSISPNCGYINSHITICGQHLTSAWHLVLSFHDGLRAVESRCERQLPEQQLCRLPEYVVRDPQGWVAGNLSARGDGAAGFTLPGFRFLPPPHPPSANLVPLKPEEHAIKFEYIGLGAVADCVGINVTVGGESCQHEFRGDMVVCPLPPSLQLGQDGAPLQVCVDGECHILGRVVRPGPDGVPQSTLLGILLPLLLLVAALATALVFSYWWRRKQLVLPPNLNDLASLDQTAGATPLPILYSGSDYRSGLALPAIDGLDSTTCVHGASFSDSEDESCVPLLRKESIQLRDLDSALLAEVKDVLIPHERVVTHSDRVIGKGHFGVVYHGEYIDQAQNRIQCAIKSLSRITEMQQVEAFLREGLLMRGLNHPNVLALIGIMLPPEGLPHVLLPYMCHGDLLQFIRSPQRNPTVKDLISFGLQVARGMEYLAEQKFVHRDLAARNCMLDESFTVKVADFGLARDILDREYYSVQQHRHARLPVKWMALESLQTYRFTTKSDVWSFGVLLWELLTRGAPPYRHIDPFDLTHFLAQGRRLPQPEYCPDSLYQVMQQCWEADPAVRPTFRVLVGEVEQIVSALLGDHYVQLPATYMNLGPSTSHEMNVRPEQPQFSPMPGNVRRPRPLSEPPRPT
Chain of Insulin-like growth factor 1 receptor (P08069 31-736 limits assumed): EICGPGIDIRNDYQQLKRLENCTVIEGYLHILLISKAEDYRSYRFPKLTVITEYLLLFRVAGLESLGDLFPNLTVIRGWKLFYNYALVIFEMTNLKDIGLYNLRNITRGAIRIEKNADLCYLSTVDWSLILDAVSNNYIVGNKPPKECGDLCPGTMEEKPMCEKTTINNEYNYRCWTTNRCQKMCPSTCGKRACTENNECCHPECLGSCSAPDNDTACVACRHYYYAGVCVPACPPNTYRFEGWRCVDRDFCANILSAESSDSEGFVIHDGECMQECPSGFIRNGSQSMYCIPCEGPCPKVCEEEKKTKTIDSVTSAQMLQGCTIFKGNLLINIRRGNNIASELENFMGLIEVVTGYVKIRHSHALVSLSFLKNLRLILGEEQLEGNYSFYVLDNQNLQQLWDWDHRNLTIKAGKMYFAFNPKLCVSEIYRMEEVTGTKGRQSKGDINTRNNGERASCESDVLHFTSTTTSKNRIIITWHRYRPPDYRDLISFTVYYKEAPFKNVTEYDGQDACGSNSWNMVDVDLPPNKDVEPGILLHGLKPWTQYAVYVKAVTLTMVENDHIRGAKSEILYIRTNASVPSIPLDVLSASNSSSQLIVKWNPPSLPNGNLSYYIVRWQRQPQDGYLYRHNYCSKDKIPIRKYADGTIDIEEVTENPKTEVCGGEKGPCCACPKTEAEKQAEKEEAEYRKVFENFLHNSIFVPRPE
Chain of Insulin-like growth factor 1 receptor (P08069 741-1367 limits assumed): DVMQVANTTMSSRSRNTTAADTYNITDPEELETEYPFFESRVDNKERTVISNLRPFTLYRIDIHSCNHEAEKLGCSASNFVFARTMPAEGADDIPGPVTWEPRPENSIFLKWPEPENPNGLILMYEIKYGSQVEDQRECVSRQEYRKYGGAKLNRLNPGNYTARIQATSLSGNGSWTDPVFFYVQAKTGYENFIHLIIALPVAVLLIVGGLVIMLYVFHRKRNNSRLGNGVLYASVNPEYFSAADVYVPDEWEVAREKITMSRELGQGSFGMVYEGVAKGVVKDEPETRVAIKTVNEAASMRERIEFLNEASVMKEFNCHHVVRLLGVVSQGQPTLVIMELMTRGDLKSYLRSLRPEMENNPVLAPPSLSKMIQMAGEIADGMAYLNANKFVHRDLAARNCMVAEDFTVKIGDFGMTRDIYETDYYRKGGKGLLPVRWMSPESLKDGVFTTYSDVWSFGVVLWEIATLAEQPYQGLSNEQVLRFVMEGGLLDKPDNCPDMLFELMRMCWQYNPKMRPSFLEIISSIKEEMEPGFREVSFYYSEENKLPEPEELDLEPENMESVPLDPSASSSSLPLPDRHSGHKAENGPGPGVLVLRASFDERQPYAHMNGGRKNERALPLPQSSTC
Chain of Proto-oncogene tyrosine-protein kinase Src (P12931 2-536 limits assumed): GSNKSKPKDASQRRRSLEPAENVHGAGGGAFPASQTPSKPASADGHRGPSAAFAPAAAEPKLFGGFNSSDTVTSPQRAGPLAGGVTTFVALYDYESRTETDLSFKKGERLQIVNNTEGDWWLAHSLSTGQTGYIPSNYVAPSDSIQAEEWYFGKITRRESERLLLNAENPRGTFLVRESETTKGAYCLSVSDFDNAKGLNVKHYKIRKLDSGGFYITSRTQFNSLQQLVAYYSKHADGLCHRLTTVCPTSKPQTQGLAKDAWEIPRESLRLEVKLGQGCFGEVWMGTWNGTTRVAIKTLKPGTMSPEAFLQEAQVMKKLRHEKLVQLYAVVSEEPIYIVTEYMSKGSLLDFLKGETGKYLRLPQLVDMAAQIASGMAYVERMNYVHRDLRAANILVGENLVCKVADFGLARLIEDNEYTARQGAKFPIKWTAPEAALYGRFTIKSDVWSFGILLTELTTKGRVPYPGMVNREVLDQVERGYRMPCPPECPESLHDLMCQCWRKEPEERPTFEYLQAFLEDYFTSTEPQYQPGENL
Chain of Leukocyte tyrosine kinase receptor (P29376 whole entry): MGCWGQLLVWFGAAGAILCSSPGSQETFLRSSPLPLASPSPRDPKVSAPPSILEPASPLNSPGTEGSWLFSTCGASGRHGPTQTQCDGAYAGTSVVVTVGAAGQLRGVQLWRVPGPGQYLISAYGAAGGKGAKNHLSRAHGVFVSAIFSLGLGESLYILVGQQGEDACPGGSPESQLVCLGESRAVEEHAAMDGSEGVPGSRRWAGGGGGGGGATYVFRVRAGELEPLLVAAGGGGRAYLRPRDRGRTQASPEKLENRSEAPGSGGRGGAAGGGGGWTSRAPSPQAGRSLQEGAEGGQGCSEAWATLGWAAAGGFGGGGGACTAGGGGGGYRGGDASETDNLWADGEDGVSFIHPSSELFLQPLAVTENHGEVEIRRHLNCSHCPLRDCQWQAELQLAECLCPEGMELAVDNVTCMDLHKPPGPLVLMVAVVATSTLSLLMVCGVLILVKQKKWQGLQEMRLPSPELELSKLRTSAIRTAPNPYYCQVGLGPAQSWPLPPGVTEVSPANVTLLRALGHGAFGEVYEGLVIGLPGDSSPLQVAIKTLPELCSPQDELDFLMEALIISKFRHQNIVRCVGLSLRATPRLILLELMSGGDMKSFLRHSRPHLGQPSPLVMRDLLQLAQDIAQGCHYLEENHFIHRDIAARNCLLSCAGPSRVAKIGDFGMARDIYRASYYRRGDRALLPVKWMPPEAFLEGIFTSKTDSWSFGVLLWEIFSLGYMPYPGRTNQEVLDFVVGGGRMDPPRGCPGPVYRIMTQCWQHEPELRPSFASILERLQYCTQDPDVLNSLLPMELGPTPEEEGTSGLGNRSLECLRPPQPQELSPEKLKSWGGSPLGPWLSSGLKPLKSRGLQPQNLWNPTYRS
Chain of Cyclin-dependent kinase 1 (P06493 whole entry): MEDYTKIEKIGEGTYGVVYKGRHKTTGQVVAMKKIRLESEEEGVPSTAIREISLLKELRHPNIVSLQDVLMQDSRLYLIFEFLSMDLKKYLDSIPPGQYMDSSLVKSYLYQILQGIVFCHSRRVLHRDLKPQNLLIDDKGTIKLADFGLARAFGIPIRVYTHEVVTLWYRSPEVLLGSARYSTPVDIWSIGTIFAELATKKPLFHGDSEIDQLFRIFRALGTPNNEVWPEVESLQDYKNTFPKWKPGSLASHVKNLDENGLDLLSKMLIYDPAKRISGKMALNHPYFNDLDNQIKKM

IC50 [1]: > 50 µM | IC50 [2]: > 50 µM | IC50 [3]: > 50 µM | IC50 [4]: > 50 µM | solubility at 2 h, 10000 µM [7]: 263 µg/mL (≈ 727 µM) | IC50 [9]: > 50 µM | IC50 [11]: > 50 µM | Cmax [12]: 9370 ng/mL | IC50 [13]: > 50 µM | IC50 (Calu-6 [14]): 54 µM | IC50 (MKN-28): 23 µM | IC50 (HepG2): 28 µM | IC50 [15]: > 50 µM | IC50 [16]: > 50 µM | IC50 (MDA-MB-231): 38 µM | IC50 (DU-145): 23 µM | IC50 (BXPC-3): 51 µM | IC50 [19]: > 50 µM | IC50 [20]: > 50 µM | IC50 (HCT-15): 29 µM | IC50 (Ephrin type-A receptor 2): > 50 µM | Tmax [21]: 1 h | IC50 (NCI-H460): 24 µM | half-life [22]: 8.5 h | IC50 [23]: > 50 µM | IC50 (HT-29): 16 µM | IC50 (PANC-1): 49 µM | IC50 (HCT-116): 21 µM | IC50 [24]: > 50 µM | IC50 [26]: > 50 µM | IC50 (CCRF-CEM): 30 µM | IC50 [27]: > 50 µM | IC50 [28]: > 50 µM | IC50 (NCI-H441): 34 µM | IC50 (K562): 36 µM | IC50 (PC-3): 17 µM | IC50 (T47D): 7.2 µM | IC50 (COLO 205): 18 µM
SMILES: COc1ccc(C(=O)NC[C@H](O)CO)cc1/C=C/c1ccc(Cl)cc1
Activity (Calu-6 [5]): Active | IC50 [6]: 38 µM | IC50 [8]: 20 µM | IC50 [10]: 30 µM | TGI (Calu-6 [17]): Dose-dependent effect | ED50 (Calu-6 [17]): 2.3 mg/kg | IC50 (C32): 46 µM | IC50 [18]: 61 µM | IC50 (NCI-N87): 52 µM | IC50 [25]: 50 µM | IC50 (CEM/C2): 30 µM | Activity [29]: Non-toxic | IC50 [30]: 69 µM

IC50 [1]: > 50 µM | IC50 [2]: > 50 µM | IC50 [3]: > 50 µM | IC50 [4]: > 50 µM | solubility at 2 h, 10000 µM [7]: 225 µg/mL (≈ 622 µM) | IC50 [9]: > 50 µM | IC50 [11]: > 50 µM | Cmax [12]: 8270 ng/mL | IC50 [13]: > 50 µM | IC50 (Calu-6 [14]): 40 µM | IC50 (MKN-28): 15 µM | IC50 (HepG2): 16 µM | IC50 [15]: > 50 µM | IC50 [16]: > 50 µM | IC50 (MDA-MB-231): 39 µM | IC50 (DU-145): 5.3 µM | IC50 (BXPC-3): 27 µM | IC50 [19]: > 50 µM | IC50 [20]: > 50 µM | IC50 (HCT-15): 20 µM | IC50 (Ephrin type-A receptor 2): > 50 µM | Tmax [21]: 1 h | IC50 (NCI-H460): 15 µM | half-life [22]: 7.8 h | IC50 [23]: > 50 µM | IC50 (HT-29): 10 µM | IC50 (PANC-1): 39 µM | IC50 (HCT-116): 13 µM | IC50 [24]: > 50 µM | IC50 [26]: > 50 µM | IC50 (CCRF-CEM): 20 µM | IC50 [27]: > 50 µM | IC50 [28]: > 50 µM | IC50 (NCI-H441): 25 µM | IC50 (K562): 29 µM | IC50 (PC-3): 24 µM | IC50 (T47D): 4.5 µM | IC50 (COLO 205): 18 µM
SMILES: COc1ccc(C(=O)NC[C@@H](O)CO)cc1/C=C/c1ccc(Cl)cc1
Activity (Calu-6 [5]): Active | IC50 [6]: 31 µM | IC50 [8]: 17 µM | IC50 [10]: 30 µM | TGI (Calu-6 [17]): Dose-dependent effect | ED50 (Calu-6 [17]): 3.2 mg/kg | IC50 (C32): 38 µM | IC50 [18]: 46 µM | IC50 (NCI-N87): 52 µM | IC50 [25]: 38 µM | IC50 (CEM/C2): 30 µM | Activity [29]: Non-toxic | IC50 [30]: 74 µM
